Substitutions are numbered along the chain they refer to.

Assay [1] can be described thus: Binding affinity at Beta-lactamase D104K G238S expressed in Escherichia coli DH10B cells. The method, boiled down: (§1)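 Enzyme cloned in pBCSK(−), expressed in E. coli DH10B, purified, then further purified by size-exclusion HPLC; purity checked by SDS-PAGE. Ki found by competing increasing inhibitor concentrations against nitrocefin at 4–6 × Km in continuous spectrophotometric assays at room temperature. Percent inhibition was fitted to an equation using the nitrocefin Km.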

Assay [2] in a line: Binding affinity at Beta-lactamase SHV2 G238S expressed in Escherichia coli DH10B cells. The essentials: as §1
Assay [3] in a line: Binding affinity at Beta-lactamase D104K expressed in Escherichia coli DH10B cells. The essentials:
as §1

In the next assay the target is T1, Beta-lactamase SHV-1 (Escherichia coli, UniProt P0AD63).
T1 sequence (P0AD63 whole entry): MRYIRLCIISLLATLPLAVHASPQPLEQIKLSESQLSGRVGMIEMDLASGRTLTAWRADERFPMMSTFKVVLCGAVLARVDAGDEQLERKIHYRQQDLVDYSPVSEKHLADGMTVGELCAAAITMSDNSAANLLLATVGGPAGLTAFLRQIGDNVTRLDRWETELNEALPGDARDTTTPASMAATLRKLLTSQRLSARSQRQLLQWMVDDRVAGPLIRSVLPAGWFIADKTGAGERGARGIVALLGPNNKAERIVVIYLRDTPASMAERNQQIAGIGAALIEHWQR
As to the kind of experiment: Binding affinity at Beta-lactamase SHV1 expressed in Escherichia coli DH10B cells. The method, boiled down: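 SHV-1 cloned in pBCSK(−), expressed in E. coli DH10B and purified; purity checked by SDS-PAGE. Ki found by competing increasing inhibitor concentrations against nitrocefin at 4–6 × Km in continuous spectrophotometric assays at room temperature. Percent inhibition was fitted to an equation using the nitrocefin Km.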

The target of assay [4] is T2, SHV-5 extended spectrum beta-lactamase (Escherichia coli, UniProt Q6REX6).
T2 sequence (Q6REX6 whole entry): T1 sequence (P0AD63 whole entry) with L31Q, T231N, G234S, E235K, S265N
Nature of the assay: Binding affinity at Beta-lactamase SHV5 expressed in Escherichia coli DH10B cells. The essentials: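 Purified SHV-5 enzyme, expressed in E. coli DH10B from pBCSK(−); purity checked by SDS-PAGE. Ki from continuous spectrophotometric competition assays at room temperature: increasing inhibitor concentrations against nitrocefin at 4 to 6 times its Km. Percent inhibition fitted using the nitrocefin Km. Inhibition mode from full progress curves at varied nitrocefin, without inhibitor and at two inhibitor concentrations.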

Regarding `CC(=O)NCB(O)O` [ACETAMIDOMETHYLBORONIC ACID], the inhibitory constant (Ki) in assay [1] amounted to 300 µM; in assay [2], 330 µM; in assay [3] it was 190 µM; on Beta-lactamase SHV-1, 300 µM; in assay [4] it was 360 µM.
Consider `CO/N=C(\C(=O)NCB(O)O)c1csc(N)n1` [CEFOTAXIME BATSI], for which the Ki in assay [1] came out at 1.1 µM; in assay [2], 3.4 µM; in assay [3], 5 µM; at Beta-lactamase SHV-1, 8.9 µM; in assay [4], 5 µM.
For the compound `CC(C)(O/N=C(\C(=O)NCB(O)O)c1csc(N)n1)C(=O)O` [CEFTAZIDIME BATSI], the Ki in assay [1] came to 4.5 µM; in assay [2] it was 6.8 µM; in assay [3] it was 0.7 µM; at Beta-lactamase SHV-1, 2.2 µM; in assay [4], 4.5 µM.

Values taken from ChEMBL document CHEMBL1146195, “Use of novel boronic acid transition state inhibitors to probe substrate affinity in SHV-type extended-spectrum beta-lactamases” (Antimicrob Agents Chemother, 2007).
